Laboratory results as given in PubChem BioAssay AID488992 (Sanford-Burnham Center for Chemical Genomics, 2010).
The source made the active and inactive calls.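 The calls were made as follows: active = IC50 below 20 µM; inactive = the rest.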

Biological target: Apelin receptor (Homo sapiens) (UniProt P35414)
Test: apelin receptor inhibitor analogs – cell-based, luminescence, set 3, SAR follow-up (AID 488992)
Settings: CHO-K1 AGTRL-1 PathHunter beta-arrestin
In short: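 Assay system: CHO-K1 cells with ProLink-tagged APJ and arrestin–enzyme-acceptor fusion; Doses: dose-response series; Schedule: overnight cell seeding, 90 min compound-agonist exposure at 25 °C; Signal: beta-gal complementation luminescence.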

Apelin receptor (Homo sapiens), sequence (P35414 whole entry, looked up): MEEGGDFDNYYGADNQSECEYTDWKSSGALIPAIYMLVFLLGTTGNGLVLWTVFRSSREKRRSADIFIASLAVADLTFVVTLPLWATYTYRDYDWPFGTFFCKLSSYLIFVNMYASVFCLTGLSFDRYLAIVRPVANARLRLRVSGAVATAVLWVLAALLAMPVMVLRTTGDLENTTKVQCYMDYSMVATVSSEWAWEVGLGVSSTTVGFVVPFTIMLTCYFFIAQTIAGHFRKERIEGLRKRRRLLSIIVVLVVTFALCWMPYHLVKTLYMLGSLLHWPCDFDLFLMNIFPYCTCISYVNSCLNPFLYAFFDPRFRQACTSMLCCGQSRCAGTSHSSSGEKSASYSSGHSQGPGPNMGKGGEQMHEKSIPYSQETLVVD

SMILES | IC50
COc1cc(CSc2nc(C)cc(C)n2)ccc1OC(=O)c1ccc([N+](=O)[O-])cc1 | > 79 µM (inactive)
COc1cc(CSc2nc(C)cc(C)n2)ccc1OC(=O)c1ccccc1 | > 79 µM (inactive)
Cc1ccnc(SCc2cc(=O)c(OCc3ccc(Cl)c([N+](=O)[O-])c3)co2)n1 | > 79 µM (inactive)
COc1cc(CSc2nc(C)cc(C)n2)ccc1OC(=O)c1cccnc1 | > 79 µM (inactive)
Cc1ccnc(SCc2cc(=O)c(OC(=O)C(C)(C)C)co2)n1 | > 79 µM (inactive)
O=C(Nc1ccc(CSc2ncccn2)cc1)c1ccccc1 | > 79 µM (inactive)

The remaining lines, values ahead:

IC50 | SMILES
> 79 µM (inactive) | Cc1ccnc(SCc2cc(=O)c(OC(=O)c3ccno3)co2)n1
> 79 µM (inactive) | CC(=O)Oc1coc(CSc2nccc(C)n2)cc1=O
> 79 µM (inactive) | Cc1ccnc(SCc2cc(=O)c(OC(=O)c3ccc([N+](=O)[O-])o3)co2)n1
> 79 µM (inactive) | Cc1ccnc(SCc2cc(=O)c(OC(=O)C(C)C)co2)n1
